According to paper PMC6415796 (Nano letters, 2015):
Entries after “also recorded” stand apart in the source; their conditions may differ. Strand notation (5' to 3'): a small letter for the sugar, then the base; units joined by * are phosphorothioate-linked, units joined directly phosphodiester-linked; [ ] holds rarer units or linkages, { } end groups; capitals alone tell only the bases. [tcDNA-N] = tricyclo-DNA nucleotide (N: the base); m = 2'-O-methyl

Tests used:
[1] = tested on: class A scavenger receptor subtypes (SCARAs); assay: PPMO splice-switching activity; assay type: cell-based, murine; details: for Effect of SR ligand or control on splice-switching activity of PPMO: differentiated C2C12, ligand 50 μg/ml for 1 h before PPMO 500 nM for 4 h in Opti-MEM, then 20 h, nested RT-PCR
[2] = DLS analysis of ASOs in PBS; assay type: physicochemical; details: 1 mM ASO in PBS, each measured 3 times
[3] = DLS after incubation with physiological albumin solution; assay type: physicochemical; details: equal volume BSA 4.25 g/dL in PBS, 1 h at 37 °C, diluted 10x before DLS
[4] = tested on: Differentiated C2C12 cells; assay: Uptake of FITC-labelled ASOs with SR ligands; assay type: cell-based, murine; details: ligand pretreatment 1 h, then FITC-ASO 200 nM for 4 h
Summary of the method: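 C2C12 cells were grown in DMEM with 10% FBS, then differentiated 3-4 days in DMEM with 2% horse serum (2.5x10⁴/cm²). Cells were pretreated 1 h with scavenger-receptor ligands or control polyanions at 100 μg/ml. They were then given FITC-2'OMePS or FITC-tcDNA (200 nM) for 4 h, washed, and methanol-fixed (-20 °C, 10 min). Mean fluorescence intensity came from microscopy images; one-way ANOVA, mean ± SEM.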

[5] = TEM visualization of self-assembled nanoparticles; assay type: physicochemical; details: Fig. S3
[6] = target: T1, SCARA1 (Mus musculus, UniProt P30204); assay: Dmd exon 23 skipping; assay type: in vivo, mice; details: 10 mg/kg intravenous, 1 week, n=4, qPCR
T1 sequence (P30204 1-351 limits assumed): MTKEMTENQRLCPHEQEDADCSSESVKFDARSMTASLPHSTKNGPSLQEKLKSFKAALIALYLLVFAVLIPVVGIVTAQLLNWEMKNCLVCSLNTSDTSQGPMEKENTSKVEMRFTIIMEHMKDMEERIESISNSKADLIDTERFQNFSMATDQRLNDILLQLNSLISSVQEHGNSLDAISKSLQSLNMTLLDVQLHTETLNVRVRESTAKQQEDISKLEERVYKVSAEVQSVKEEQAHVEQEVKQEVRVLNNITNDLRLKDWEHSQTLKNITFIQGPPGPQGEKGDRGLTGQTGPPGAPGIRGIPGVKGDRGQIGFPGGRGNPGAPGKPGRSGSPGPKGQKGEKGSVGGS
Summary of the method: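 SCARA1-/- and C57BL/6 mice (14 months old, n = 4) received 10 mg/kg peptide–PMO conjugate in 0.9% saline via tail vein. After one week, tibialis anterior, diaphragm and heart were snap-frozen. Multiplex Taqman qPCR on 25 ng cDNA used FAM primers spanning exon 20-21 and HEX primers spanning exon 23-24. Skipping percentage came from normalising exon 23-24 to exon 20-21 amplification.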

[7] = Uptake and activity comparison of fluorescently labelled ASOs; assay type: cell-based; details: Fig. S4
[8] = Critical micelle concentration by dye micellization method; assay type: physicochemical; details: eosin Y 0.019 mM, absorbance at 542 nm, rounded value
[9] = Zeta potential measurement; assay type: physicochemical

Question: With chondroitin sulfate as the substance, how does the “Effect of SR ligand or control on splice-switching activity of PPMO” value (“Effect of SR ligand or control” below) [1] read?
Answer: Its value is “no effect”.

Question: With “2’OMe: 2’Omethyl phosphorothioate ASO 5’- GGCCAAACCUCGGCUUACCU-3’, synthesized by IDT (antisense mG*mG*mC*mC*mA*mA*mA*mC*mC*mU*mC*mG*mG*mC*mU*mU*mA*mC*mC*mU)” as the substance, how does the “DLS population profile (peaks)” value [2] read?
Answer: Its value is “predominant peak was of singular molecules”.

Question: And the “DLS size of predominant peak (singular molecules)” value [2]?
Answer: The value was “around 2 nm”.

Question: And the “DLS particulate peaks in albumin model” value [3]?
Answer: The value was “failed to do so”.

Question: And the “Uptake in the presence of fucoidin and dextran sulfates” value [4]?
Answer: The value was “only partially inhibited”.

Question: Which “Effect of SR ligand or control” value [1] does the source give for dextran sulfate here?
Answer: The value was “completely inhibited”.

Question: With RXRRBRRXR YQFLI RXRBRXRB [Pip6a-PMO] as the substance, how does the “Nanoparticle formation and relative size by TEM” value [5] read?
Answer: Its value is “spontaneously forms nanoparticles; also recorded: smaller than B-PMO nanoparticles”.

Question: And the “Uptake in the presence of SR ligands” value ([1]; Fig. S3)?
Answer: Its value is “significantly inhibited”.

Question: What about the “Exon 23-skipping activity in SCARA1 knock-out versus wild-type mice, diaphragm” value [6] of the same substance?
Answer: The value was “significantly reduced”.

Question: And the “Exon 23-skipping activity in SCARA1 knock-out versus wild-type mice, heart” value [6]?
Answer: Its value is “significantly reduced”.

Question: With “tcDNA: phosphorothioated tricyclo DNA 5’-AACCTCGGCTTACCT-3’, synthesized by SYNTHENA (all [tcDNA-N], all phosphorothioate, methylation of C not given here)” as the substance, how does the “Extent of uptake relative to other chemistries” value [7] read?
Answer: The value was “significantly higher than that of 2’OMe”.

Question: With RXRRBRRXRRBRXB [PPMO] as the substance, how does the “DLS population profile (peaks)” value [2] read?
Answer: The value was “two peaks, one for singular molecules and one representing a particulate population”.

Question: What about the “DLS particulate peaks in albumin model” value [3] of the same substance?
Answer: The value was “high intensity particulate peaks”.

Question: What about the “Critical micelle concentration (CMC)” value [8] of the same substance?
Answer: The value was “about 1.4 μM”.

Question: What about the Zeta potential ([9]; in PBS) of the same substance?
Answer: Its Zeta potential is -1.21 ± 0.63.

Question: What about the Zeta potential ([9]; in serum-free medium) of the same substance?
Answer: The Zeta potential was -3.48 ±2.31.

Question: What about the Zeta potential ([9]; in water) of the same substance?
Answer: The Zeta potential was 10 ± 2.70.

Question: And the “Extent of uptake relative to other chemistries” value [7]?
Answer: Its value is “several folds higher uptake than the other two chemistries”.

Question: For fucoidin sulfate, which “Effect of SR ligand or control” value [1] is on record?
Answer: The value was “completely inhibited”.
